According to ChEMBL document CHEMBL4622964, “Designing Dihydrofolate Reductase Inhibitors as X-ray Radiosensitizers to Reverse Radioresistance of Cervical Cancer” (ACS Med Chem Lett, 2020):
The source made the active and inactive calls. No cut-off for these calls is given here.

Legend:
[1] = Ratio of IC50 for cytotoxicity against human Ect1 cells assessed as reduction in cell viability by MTT assay to cytotoxicity against human Ect1 cells assessed as reduction in cell viability in presence of 4 Gy irradiation by MTT assay; assay type: cell-based; conditions: read-out: Ratio IC50
In short: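 MTT viability assay on Ect1/E6E7 normal ectocervical cells and HeLa cells, with 0 or 4 Gy X-rays. SER = IC50(0 Gy)/IC50(4 Gy) in the same line; safe index SI4 = IC50 Ect1/E6E7 + 4 Gy divided by IC50 HeLa + 4 Gy.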

[2] = tested on: HeLa; test: Effect on dihydrofolate reductase protein expression in human HeLa cell lysates at 1 to 2 uM by Western blot analysis; assay type: functional, cell-based
[3] = tested on: HeLa; test: Induction of cell cycle arrest in human HeLa cells assessed as accumulation at SubG1 phase at 1 uM after 48 hrs by propidium iodide staining based flow cytometric analysis (reference value: 0.8%); assay type: functional
[4] = tested on: HeLa; test: Induction of cell cycle arrest in human HeLa cells assessed as accumulation at G1 phase at 1 uM after 48 hrs by propidium iodide staining based flow cytometric analysis (reference value: 40.7%); assay type: functional
[5] = tested on: HeLa; test: Induction of cell cycle arrest in human HeLa cells assessed as accumulation at SubG1 phase at 1 uM after 48 hrs in presence of 4 Gy X-ray radiation by propidium iodide staining based flow cytometric analysis (reference value: […]); assay type: functional
[6] = tested on: HeLa; test: Induction of cell cycle arrest in human HeLa cells assessed as accumulation at G1 phase at 1 uM after 48 hrs in presence of 4 Gy X-ray radiation by propidium iodide staining based flow cytometric analysis (reference value: 28.6%); assay type: functional
[7] = tested on: HeLa; test: Induction of cell cycle arrest in human HeLa cells assessed as accumulation at S phase at 1 uM after 48 hrs in presence of 4 Gy X-ray radiation by propidium iodide staining based flow cytometric analysis (reference value: 31%); assay type: functional
[8] = tested on: HeLa; test: Induction of apoptosis in human HeLa cells assessed as caspase-8 activation at 1 uM using […] as substrate after 12 hrs by fluorescence based assay relative to control; assay type: functional
In short: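 Caspase-3 and caspase-8 activities were measured in HeLa cells after 12 h at 1 μM, without or with 4 Gy X-rays. Mean ± SD of three independent experiments.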

[9] = tested on: HeLa; test: Induction of mitochondrial dysfunction in human HeLa cells assessed as change in mitochondrial membrane potential at 1 uM incubated for 24 hrs in presence of 4 Gy X-ray irradiation by JC1 staining based flow cytometry (reference value: 4.9%); assay type: functional
In short: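 Mitochondrial membrane potential was assessed by JC-1 flow cytometry in HeLa cells treated at 1 μM without or with 4 Gy X-rays. Green fluorescence gives the proportion of cells with lost ΔΨm.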

[10] = tested on: HeLa; test: Induction of reactive oxygen species generation in human HeLa cells incubated with DHE for 30 mins and measured up to 30 mins in presence of 4 Gy X-ray radiation by fluorescence microscopic analysis; assay type: functional, cell-based
In short: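 HeLa cells pretreated with compound, with or without 4 Gy X-rays, then incubated with dihydroethidium for 30 min; red superoxide-derived fluorescence imaged by fluorescence microscopy, with observation continued over a further 30 min.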

[11] = tested on: HeLa; test: Induction of ROS generation in human HeLa cells in presence of 4 Gy X-ray irradiation by DHE fluorescent dye based microplate reader analysis (reference value: 150%); assay type: functional
[12] = tested on: HeLa; test: Inhibition of cell migration in human HeLa cells assessed as reduction in spreading rate at 1 uM after 24 hrs in presence of 4 Gy X-ray irradiation by phase contrast microscopic analysis; assay type: functional, cell-based
In short: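 Wound-healing scratch assay on HeLa monolayers, compound with or without 4 Gy X-rays; wound closure recorded by phase-contrast microscopy at set times; migrated cells counted manually; mean ± SD of three independent experiments.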

[13] = tested on: HeLa; test: Antimigratory activity in human HeLa cells assessed as inhibition of cell migration at 1 uM after 24 hrs in presence of 4 Gy irradiation by wound healing assay (reference value: 35%); assay type: functional; conditions: light or radiation study, read-out: INH
In short: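 Wound-healing scratch assay in HeLa cells. Cells were treated without or with 4 Gy X-rays, and wound closure was imaged by phase-contrast microscopy at the indicated times. Migrated cells were counted manually. Mean ± SD of three independent experiments.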

[14] = Drug localization in lysosome of human HeLa cells at 20 uM after 4 hrs by LysoTracker/DAPI staining based fluorescence microscopic analysis; assay type: ADME, subcellular
In short: (§1)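 HeLa cells pretreated with 20 μM compound; LysoTracker added 2 h and DAPI 30 min before each time point; compound green fluorescence (emission about 510 nm) overlaid with lysosome (red) and nucleus under fluorescence microscope.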

[15] = Drug localization in cytoplasm of human HeLa cells at 20 uM after 8 hrs by LysoTracker/DAPI staining based fluorescence microscopic analysis; assay type: ADME, subcellular; in short: as §1
[16] = tested on: HeLa; test: Antitumor activity against human HeLa cells xenografted in BALB/c mouse assessed as reduction in tumor growth at 4 mg/kg, iv administered for every 3 days for 21 days in presence of 4 Gy X-ray irradiation relative to control; assay type: functional; design: scale not given: the % may be the effect or the level left
In short: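 HeLa tumour-bearing nude mice were dosed at 4 mg/kg by tail-vein injection every 3 days over a 21-day period, with or without X-ray irradiation. Tumours were photographed and sectioned for H&E staining. Body weight was recorded over the 21 days.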

[17] = Toxicity in BALB/c mouse xenografted with human HeLa cells assessed as kidney damage at 4 mg/kg, iv administered for every 3 days for 21 days and measured after 24 hrs post last dose by H and E staining based light microscopic analysis; assay type: organism-based; conditions: in vivo
In short: (§2)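 HeLa-tumor-bearing nude mice dosed at 4 mg/kg iv every 3 days for 21 days, alone or with X-rays; euthanized 24 h after last injection; heart, liver, lungs, kidneys and spleen sectioned and stained with H&E.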

[18] = Toxicity in BALB/c mouse xenografted with human HeLa cells assessed as lung damage at 4 mg/kg, iv administered for every 3 days for 21 days and measured after 24 hrs post last dose in presence of 4 Gy X-ray irradiation by H and E staining based light microscopic analysis; assay type: organism-based; conditions: in vivo; in short: as §2
[19] = Toxicity in BALB/c mouse xenografted with human HeLa cells assessed as body weight loss at 4 mg/kg, iv administered for every 3 days and measured after 21 days; assay type: organism-based; conditions: in vivo, 504 h
In short: (§3)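 HeLa-tumor-bearing nude mice given compound at 4 mg/kg by tail-vein injection every 3 days, alone or with X-rays; body weight recorded across 21 days.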

[20] = Toxicity in BALB/c mouse xenografted with human HeLa cells assessed as body weight loss at 4 mg/kg, iv administered for every 3 days and measured after 21 days in presence of 4 Gy X-ray irradiation; assay type: organism-based; conditions: in vivo, 504 h; in short: as §3
[21] = Toxicity in BALB/c mouse xenografted with human HeLa cells assessed as liver damage by measuring effect on AST level at 4 mg/kg, iv administered every 3 days for 21 days; assay type: organism-based; conditions: in vivo
In short: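 HeLa xenograft nude mice dosed at 4 mg/kg iv every 3 days over 21 days, alone or with X-rays; blood collected 24 h after last injection for serum biochemistry: ALT, AST (liver), BUN and uric acid (kidney).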

[22] = Drug uptake in human HeLa cells at 4 uM after 4 hrs by fluorescence based assay; assay type: ADME, cell-based

SMILES: Nc1nc(N)c2nc3c(nc2n1)-c1cccc2cccc-3c12
- selectivity ratio [1]: 2.2
- Activity [2]: Active
- Activity [3]: 6.9%
- Activity [4]: 38.7%
- Activity [5]: 30.2%
- Activity [6]: 47.7%
- Activity [7]: 16.1%
- Activity [8]: 110%
- Activity [9]: 32.3%
- Activity [10]: Active
- Activity [11]: 205%
- inhibition [12]: Active
- inhibition at 1 µM [13]: 81%
- Drug uptake [14]: Active
- Drug uptake [15]: Active
- Activity [16]: 32%
- Activity [17]: Non-Toxic
- Activity [18]: Non-Toxic
- Activity [19]: Non-Toxic
- Activity [20]: Non-Toxic
- Activity [21]: Non-Toxic
- Drug uptake [22]: Active
